{"data": "Measurements gathered from unrelated publications", "RPS6KA2 C-terminal kinase domain": "Ribosomal protein S6 kinase alpha-2, C-terminal kinase domain (RPS6KA2, Homo sapiens, UniProt Q15349)", "RPS6KA2": "Ribosomal protein S6 kinase alpha-2 (RPS6KA2, Homo sapiens, UniProt Q15349)", "RPS6KA2 N-terminal kinase domain": "Ribosomal protein S6 kinase alpha-2, N-terminal kinase domain (RPS6KA2, Homo sapiens, UniProt Q15349)", "note": "Protocols differ between the studies behind these lines."}
{"Structure (SMILES)": "N[C@H]1CCN(c2nccc(-c3cnn4ncccc34)n2)C1", "target": "RPS6KA2 C-terminal kinase domain", "test": "binding, competition with immobilised ligand", "setting": "1 µM", "quantity": "remaining binding", "result": "91%"}
{"Structure (SMILES)": "Nc1ncnc2occ(-c3ccc(NC(=O)Nc4cc(C(F)(F)F)ccc4F)cc3)c12", "target": "RPS6KA2 C-terminal kinase domain", "test": "cell-free assay, inhibitor", "setting": "20 µM", "quantity": "remaining signal", "result": "2.3%"}
{"Structure (SMILES)": "CNC(=O)c1ccc(Nc2ncc(C(F)(F)F)c(NCc3nccnc3N(C)S(C)(=O)=O)n2)cc1", "target": "RPS6KA2 C-terminal kinase domain", "test": "cell-free assay, competition with immobilised ligand", "setting": "0.1 µM", "quantity": "remaining binding", "result": "61%"}
{"Structure (SMILES)": "CC1CCCN1c1nccc(-c2cnn3ncccc23)n1 (stereo not shown)", "target": "RPS6KA2 C-terminal kinase domain", "test": "binding, competition with immobilised ligand", "setting": "1 µM", "quantity": "remaining binding", "result": "100%"}
{"Structure (SMILES)": "Cc1cc(NC(=O)c2cccc3cc(-c4cccc5[nH]nc(N)c45)ccc23)ccc1F", "target": "RPS6KA2", "test": "enzyme activity, inhibitor", "setting": "0.1 µM", "quantity": "activity vs control", "result": "95%"}
{"Structure (SMILES)": "CN(C)c1nccc(-c2cnn3ncccc23)n1", "target": "RPS6KA2 C-terminal kinase domain", "test": "binding, competition with immobilised ligand", "setting": "1 µM", "quantity": "remaining binding", "result": "100%"}
{"Structure (SMILES)": "CCN(CC)c1ccc(C2=NNC(=O)CC2C)cc1[N+](=O)[O-] (stereo not shown)", "target": "RPS6KA2", "test": "enzyme activity, inhibitor", "setting": "10 µM", "quantity": "remaining activity", "result": "98%"}
{"Structure (SMILES)": "CNC(=O)Nc1ccc2c(c1)[C@@]1(CC2)OC(=O)N(CC(=O)N(Cc2ccc(F)cc2)[C@@H](C)C(F)(F)F)C1=O", "target": "RPS6KA2 C-terminal kinase domain", "test": "cell-free assay, competition with immobilised ligand", "setting": "1 µM", "quantity": "remaining binding", "result": "100%"}
{"Structure (SMILES)": "CCOc1cc(-c2nncn2C)ccc1Nc1ncc2cc(C)nc(NCC(C)(C)C)c2n1", "target": "RPS6KA2", "test": "enzyme activity, inhibitor, FRET", "setting": "1 µM", "quantity": "inhibition", "result": "< 15%"}
{"Structure (SMILES)": "NS(=O)(=O)c1cc(NC(=O)C2(c3ccccc3Cl)CC2)ccc1Oc1cccc(Cl)c1", "target": "RPS6KA2 C-terminal kinase domain", "test": "cell-free assay, competition with immobilised ligand", "setting": "1 µM", "quantity": "remaining binding", "result": "100%"}
{"Structure (SMILES)": "Cc1ccc(C(=O)Nc2ccc(CN3CCN(C)CC3)c(C(F)(F)F)c2)cc1C#Cc1cnc2cccnn12", "target": "RPS6KA2", "test": "enzyme activity, inhibitor", "setting": "23.5 nM", "quantity": "activity vs control", "result": "98%"}
{"Structure (SMILES)": "CNCc1ccc(-c2cc(-c3nc(-c4ccc(S(=O)(=O)C(C)C)cc4)cnc3N)on2)cc1", "target": "RPS6KA2", "test": "enzyme activity, inhibitor", "setting": "2 µM", "quantity": "inhibition", "result": "49%"}
{"Structure (SMILES)": "CN(C)c1ncc(F)c(-c2cnn3ncccc23)n1", "target": "RPS6KA2 N-terminal kinase domain", "test": "binding, competition with immobilised ligand", "setting": "1 µM", "quantity": "remaining binding", "result": "100%"}
{"Structure (SMILES)": "O=C(NC[C@@H]1[C@H]2CN(C(=O)OCc3cc(C(F)(F)F)cc(C(F)(F)F)c3)C[C@@H]12)c1ccc2[nH]nnc2c1", "target": "RPS6KA2 C-terminal kinase domain", "test": "cell-free assay, competition with immobilised ligand", "setting": "1 µM", "quantity": "remaining binding", "result": "84%"}
{"Structure (SMILES)": "F[C@@H]1CCN(c2nccc(-c3cnn4ncccc34)n2)C1", "target": "RPS6KA2 N-terminal kinase domain", "test": "binding, competition with immobilised ligand", "setting": "1 µM", "quantity": "remaining binding", "result": "93%"}
{"Structure (SMILES)": "FC(F)(F)c1ccc2c(c1)nc(-c1cccnc1)n2C1CC1", "target": "RPS6KA2 N-terminal kinase domain", "test": "cell-free assay, competition with immobilised ligand", "setting": "1 µM", "quantity": "remaining binding", "result": "100%"}
{"Structure (SMILES)": "CC(C)(C)c1nc2c(s1)c1nc(N)ncc1c1ccc(NS(=O)(=O)c3c(F)cccc3F)c(F)c12", "target": "RPS6KA2", "test": "enzyme activity, inhibitor, radiometric", "setting": "1 µM", "quantity": "remaining activity", "result": "84%"}
{"Structure (SMILES)": "CN(C)C(=O)Cn1cc(-c2nc([C@@](C)(c3ccc(-c4cnc(N)nc4)cc3)C3CC3)no2)cn1", "target": "RPS6KA2 N-terminal kinase domain", "test": "cell-free assay, competition with immobilised ligand", "setting": "1 µM", "quantity": "remaining binding", "result": "85%"}
{"Structure (SMILES)": "COc1cc2ncnc(Nc3ccc(Oc4ccccc4)cc3C)c2cc1OC", "target": "RPS6KA2", "test": "enzyme activity, inhibitor", "setting": "1 µM", "quantity": "inhibition", "result": "3%"}
{"Structure (SMILES)": "Cc1ccc(C(=O)NCc2ccsc2)cc1C#Cc1cn(C(C)C)c2ncnc(N)c12", "target": "RPS6KA2", "test": "enzyme activity, inhibitor", "setting": "1 µM", "quantity": "activity vs control", "result": "85%"}
{"Structure (SMILES)": "Cc1ccc(Nc2nccc(N(C)c3ccc4c(C)n(C)nc4c3)n2)cc1S(N)(=O)=O", "target": "RPS6KA2", "test": "enzyme activity, inhibitor", "setting": "10 µM", "quantity": "inhibition", "result": "64%"}
{"Structure (SMILES)": "C[C@H]1CCN(c2nccc(-c3cnn4ncccc34)n2)C1", "target": "RPS6KA2 C-terminal kinase domain", "test": "binding, competition with immobilised ligand", "setting": "1 µM", "quantity": "remaining binding", "result": "100%"}
{"Structure (SMILES)": "O=C(NCCCC1CCCCC1)c1ccc(CNC(=O)c2cnn(-c3ccccc3)c2C(F)(F)F)cc1", "target": "RPS6KA2 C-terminal kinase domain", "test": "cell-free assay, competition with immobilised ligand", "setting": "0.1 µM", "quantity": "remaining binding", "result": "96%"}
{"Structure (SMILES)": "Cc1cnn2ncc(-c3ccnc(N(C)C)n3)c2c1", "target": "RPS6KA2 N-terminal kinase domain", "test": "binding, competition with immobilised ligand", "setting": "1 µM", "quantity": "remaining binding", "result": "85%"}
{"Structure (SMILES)": "CCS(=O)(=O)c1cc2cc(C[C@](O)(CC(C)(C)c3ccc(F)cc3C(N)=O)C(F)(F)F)[nH]c2cn1", "target": "RPS6KA2 N-terminal kinase domain", "test": "cell-free assay, competition with immobilised ligand", "setting": "1 µM", "quantity": "remaining binding", "result": "100%"}
